Measured values reported in ChEMBL document CHEMBL1123514 (J Med Chem, 1986).

Key:
Homo sapiens [1] = organism: Homo sapiens; assay: The compound was evaluated for the optical density at concentration 10E-5 M in MCF-7 cell culture.; assay type: ADME
[2] = biological target: Estrogen receptor (Rattus norvegicus) (UniProt P06211+Q62986)
Homo sapiens [3] = organism: Homo sapiens; assay: The compound was evaluated for the optical density at concentration 10E-6 M in MCF-7 cell culture in the presence of estradiol.; assay type: ADME
Outline: (§1)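 MCF-7 cells seeded at 10000 cells/mL in 96-well dishes and cultured 24 h. Compound (final 10⁻⁷, 10⁻⁶ or 10⁻⁵ M) was then added together with estradiol at 10⁻⁸ M final to test whether estradiol antagonizes growth inhibition. After 5 days, cells were ethanol-fixed (90%) and hematoxylin-stained, and optical density was read at 540 nm.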

Homo sapiens [4] = organism: Homo sapiens; assay: The compound was evaluated for the optical density at concentrations 10E-5 M in MCF-7 cell culture in the presence of estradiol.; assay type: ADME; outline: as §1
Homo sapiens [5] = organism: Homo sapiens; assay: The compound was evaluated for the optical density at concentration 10E-6 M in MCF-7 cell culture.; assay type: ADME
[6] = biological target: Estrogen receptor (Homo sapiens) (UniProt P03372)
Homo sapiens [7] = organism: Homo sapiens; assay: The compound was evaluated for the optical density at concentration 10E-7 M in MCF-7 cell culture.; assay type: ADME
Homo sapiens [8] = organism: Homo sapiens; assay: The compound was evaluated for the optical density at concentrations 10E-7 M in MCF-7 cell culture in the presence of estradiol.; assay type: ADME; outline: as §1

Sequence of Estrogen receptor (Homo sapiens) (P03372 whole entry, looked up): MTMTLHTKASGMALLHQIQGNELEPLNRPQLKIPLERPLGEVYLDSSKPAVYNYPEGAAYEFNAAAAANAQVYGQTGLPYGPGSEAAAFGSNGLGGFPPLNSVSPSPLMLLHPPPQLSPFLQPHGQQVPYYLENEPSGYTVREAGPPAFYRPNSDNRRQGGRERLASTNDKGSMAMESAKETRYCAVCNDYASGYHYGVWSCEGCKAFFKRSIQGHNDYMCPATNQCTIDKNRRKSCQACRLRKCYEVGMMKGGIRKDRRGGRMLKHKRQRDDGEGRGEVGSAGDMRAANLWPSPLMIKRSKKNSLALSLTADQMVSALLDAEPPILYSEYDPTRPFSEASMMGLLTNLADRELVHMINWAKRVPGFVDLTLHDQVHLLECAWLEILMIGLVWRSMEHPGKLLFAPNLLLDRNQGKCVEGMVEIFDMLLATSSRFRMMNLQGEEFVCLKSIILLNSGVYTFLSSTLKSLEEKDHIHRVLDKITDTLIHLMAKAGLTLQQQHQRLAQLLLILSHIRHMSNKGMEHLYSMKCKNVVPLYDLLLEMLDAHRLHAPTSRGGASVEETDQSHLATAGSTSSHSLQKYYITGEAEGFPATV

Optical density (Homo sapiens [1])	Affinity [2]	Optical density (Homo sapiens [3])	Optical density (Homo sapiens [4])	Optical density (Homo sapiens [5])	Affinity [6]	Optical density (Homo sapiens [7])	Optical density (Homo sapiens [8])	SMILES
0.058	1	0.438	0.098	0.182	0.02	0.244	0.379	CN(C)CCOc1ccc(C2=C(c3ccccc3)CCCc3ccccc32)cc1
0.049	0.5	0.385	0.079	0.288	0.02	0.39	0.45	CN(C)CCOc1ccc(C2=C(c3ccccc3)CCc3ccccc32)cc1
